Measured values from different studies.
Lines come from different studies, so protocols differ.
SLC18A2: Synaptic vesicular amine transporter (SLC18A2, Homo sapiens, UniProt Q05940)
CYP2C19: Cytochrome P450 2C19 (CYP2C19, Homo sapiens, UniProt P33261)
gag-pol reverse transcriptase: Gag-Pol polyprotein, reverse transcriptase (gag-pol, Human immunodeficiency virus 1, UniProt P03366)
CA1: Carbonic anhydrase 1 (CA1, Homo sapiens, UniProt P00915)
ERBB2: Receptor tyrosine-protein kinase erbB-2 (ERBB2, Homo sapiens, UniProt P04626)
LATS1: Serine/threonine-protein kinase LATS1 (LATS1, Homo sapiens, UniProt O95835)
ACKR3: Atypical chemokine receptor 3 (ACKR3, Homo sapiens, UniProt P25106)
UGT1A4: UDP-glucuronosyltransferase 1A4 (UGT1A4, Homo sapiens, UniProt P22310)

Compound | target | test | system | conditions | IC50 [µM]
CC(C)Nc1cccnc1N1CCN(C(=O)c2cc3cc(NS(C)(=O)=O)ccc3[nH]2)CC1 | SLC18A2 | transporter uptake, inhibitor | – | – | 4.04
OCc1ccc(-c2nn(Cc3ccccc3)c3ccccc23)o1 | CYP2C19 | enzyme activity, inhibitor | human, liver microsomes | – | 3.3
CCOC(=O)c1c(N(CC)CC)c2c([nH]c1=O)CCC2 | gag-pol reverse transcriptase | enzyme activity, inhibitor | – | – | > 100
CN(C/C=C/C#CC(C)(C)C)Cc1cccc2ccccc12 | CA1 | enzyme activity, inhibitor, absorbance | – | pH 7.4 | 30.3
Cc1cc2c(cc1C)N[C@H](c1ccccc1)[C@@H](O)C(=O)N2 | ERBB2 | enzyme activity, inhibitor, ELISA | – | – | 0.023
Cc1ccc(OCC(=O)N[C@@H](Cc2c[nH]c3ccccc23)C(=O)OC(C)C)cc1 | CYP2C19 | enzyme activity, inhibitor | human, liver microsomes | 30 min | 31.5
OC1(c2ccc(-c3ccnc4[nH]cc(F)c34)cc2)CCCNCC1 (stereo not shown) | LATS1 | target engagement in cells, BRET | – | – | 7.09
CCOC(=O)c1c(NC)c2c([nH]c1=O)CCC2 | gag-pol reverse transcriptase | enzyme activity, inhibitor | – | – | > 100
CC(=O)N1C[C@@H](C)[C@](O)(c2c(C)cc(-c3ccnc4[nH]cc(F)c34)cc2F)[C@@H](C)C1 | LATS1 | enzyme activity, inhibitor, radiometric | – | – | 0.0067
CCOC(=O)c1c(NCCC(C)C)c2c([nH]c1=O)CCC2 | gag-pol reverse transcriptase | enzyme activity, inhibitor | – | – | 88.7
Cc1cc(-c2ccnc3[nH]cc(F)c23)cc(F)c1[C@@]1(O)[C@H](C)CN(C(=O)CN)C[C@@H]1C | LATS1 | enzyme activity, inhibitor, radiometric | – | – | 0.0018
Cn1cnc([N+](=O)[O-])c1Sc1ncnc2nc[nH]c12 | CA1 | enzyme activity, inhibitor, absorbance | – | pH 7.4 | 18.4
C=CCc1ccccc1OCC(O)CNC(C)C (stereo not shown) | SLC18A2 | transporter uptake, inhibitor | – | – | 7.7
CC(C)(C)NC(=O)C1CCN(Cc2cccc(/N=N/c3ccc(C(F)(F)F)cc3)c2)CC1 | ACKR3 | ligand displacement, BRET | – | – | > 10
NC(=O)c1nnn(Cc2cc(Cl)c(C(=O)c3ccc(Cl)cc3)c(Cl)c2)c1N | Delta-type opioid receptor (OPRD1, Homo sapiens, UniProt P41143) | cAMP, antagonist | – | – | 1.09
[H]/N=C(/N)c1ccc(NCc2nc3cc(C(=O)N(CCC(=O)O)c4ccccn4)ccc3n2C)cc1 | Plasminogen (PLG, Homo sapiens, UniProt P00747) | enzyme activity, inhibitor, absorbance | – | – | 1.7
C=C(C)[C@@H]1CC[C@]2(C(=O)O)CC[C@]3(C)[C@H](CC[C@@H]4[C@@]5(C)CC[C@H](O)C(C)(C)[C@@H]5CC[C@]43C)[C@@H]12 | UGT1A4 | enzyme activity, inhibitor | human, liver microsomes | – | 4.21
CCOC(=O)N1CCC(=C2c3ccc(Cl)cc3CCc3cccnc32)CC1 | CA1 | enzyme activity, inhibitor, absorbance | – | pH 7.4 | 11.9
CCOC(=O)c1c(NC(CC)CO)c2c([nH]c1=O)CCC2 (stereo not shown) | gag-pol reverse transcriptase | enzyme activity, inhibitor | – | – | > 100
COc1c(Cl)cccc1Nc1c(-c2ccncc2OC[C@@H]2COCCO2)[nH]c2c1C(=O)NCC2 | ERBB2 | enzyme activity, inhibitor, TR-FRET | – | – | < 0.0005
CCOC(=O)c1c(NCCCN)c2c([nH]c1=O)CCC2 | gag-pol reverse transcriptase | enzyme activity, inhibitor | – | – | > 100
CCOCCn1c(C2CCN(CCc3ccc(C(C)(C)C(=O)O)cc3)CC2)nc2ccccc21 | Carbonic anhydrase 2 (CA2, Homo sapiens, UniProt P00918) | enzyme activity, inhibitor, absorbance | – | pH 7.4 | 13.4
C[C@@H]1CNC[C@H](C)[C@@]1(O)c1ccc(-c2ccnc3[nH]cc(F)c23)cc1 | LATS1 | enzyme activity, inhibitor, radiometric | – | – | 0.011

Compound | target | test | system | conditions | IC50 [µM]
OC(Cn1cncn1)(Cn1cncn1)c1ccc(F)cc1F | CA1 | enzyme activity, inhibitor, absorbance | – | pH 7.4 | 11.1
CN1CCC(CNc2ccc3ncc(-c4cccc(OC(F)(F)F)c4)n3n2)CC1 | 5-hydroxytryptamine receptor 3A (HTR3A, Homo sapiens, UniProt P46098) | ion current | – | – | 3.48
Cc1cc(-c2ccnc3[nH]cc(F)c23)cc(F)c1[C@@]1(O)[C@H](C)CNC[C@@H]1C | LATS1 | target engagement in cells, BRET | – | – | 0.027
CC1=C(/C=C/C(C)=C/C=C/C(C)=C\C(=O)O)C(C)(C)CCC1 | CA1 | enzyme activity, inhibitor, absorbance | – | pH 7.4 | 8.47
CNCCC(Oc1ccc(C(F)(F)F)cc1)c1ccccc1 (stereo not shown) | SLC18A2 | transporter uptake, inhibitor | – | – | 2.75
Cc1cncc(CN2CCC(=C3c4ccc(Cl)cc4CCc4cccnc43)CC2)c1 | CA1 | enzyme activity, inhibitor, absorbance | – | pH 7.4 | 14.7
O=C1/C(=C/c2ccc3ccccc3c2O)NC(=S)N1c1ccccc1 | ERBB2 | enzyme activity, inhibitor, ELISA | – | – | 0.197
Clc1ccc(C2(c3ccc(-c4cn[nH]c4)cc3)CCNCC2)cc1 | LATS1 | target engagement in cells, BRET | – | – | 8.87
CNC(=O)c1ccccc1Sc1ccc2c(/C=C/c3ccccn3)n[nH]c2c1 | SLC18A2 | transporter uptake, inhibitor | – | – | 8.2
CCOC(=O)c1c(NCCO)c2c([nH]c1=O)CCC2 | gag-pol reverse transcriptase | enzyme activity, inhibitor | – | – | > 100
NC(=O)N1c2ccccc2C=Cc2ccccc21 | Sodium channel protein type 2 subunit alpha (SCN2A, Homo sapiens, UniProt Q99250) | ion current, inhibitor, patch clamp | – | – | > 300
OC1(c2ccc(-c3ccnc4[nH]cc(F)c34)cc2)CCNCC1 | LATS1 | enzyme activity, inhibitor, radiometric | – | – | 0.0029
Nc1ccc(S(=O)(=O)c2ccc(N)cc2)cc1 | CA1 | enzyme activity, inhibitor, absorbance | – | pH 7.4 | 17.1
CCOC(=O)c1c(NCCC2CC2)c2c([nH]c1=O)CCC2 | gag-pol reverse transcriptase | enzyme activity, inhibitor | – | – | > 100
O=C1CC2(CCCC2)CC(=O)N1CCCCN1CCN(c2ncccn2)CC1 | SLC18A2 | transporter uptake, inhibitor | – | – | 2.19
C/C=C/CNc1c2c([nH]c(=O)c1C(=O)OCC)CCC2 | gag-pol reverse transcriptase | enzyme activity, inhibitor | – | – | > 100
CCc1nn(CCCN2CCN(c3cccc(Cl)c3)CC2)c(=O)n1CCOc1ccccc1 | SLC18A2 | transporter uptake, inhibitor | – | – | 0.667
CC(C)(C)NC(=O)C1CCN(Cc2cccc(/N=N/c3ccccc3)c2)CC1 | ACKR3 | ligand displacement, BRET | – | – | 1
C[C@@H]1CC[C@@]2(OC1)O[C@H]1C[C@H]3[C@@H]4CC[C@H]5C[C@@H](O)CC[C@]5(C)[C@H]4CC(=O)[C@]3(C)[C@H]1[C@@H]2C | UGT1A4 | enzyme activity, inhibitor | – | – | 2.3
OCCN1CCN(CCCN2c3ccccc3Sc3ccc(C(F)(F)F)cc32)CC1 | SLC18A2 | transporter uptake, inhibitor | – | – | 2.34
CC(C)(C)NC(=O)C1CCN(Cc2cccc(/N=N/c3ccccc3F)c2)CC1 | ACKR3 | ligand displacement, BRET | – | – | 1.26
CNC(=O)c1ccccc1Nc1nc(Nc2ccc(N3CCNCC3)cc2)ncc1Cl | LATS1 | target engagement in cells, BRET | – | – | 0.301
COc1cc2nc(N3CCN(C(=O)c4ccco4)[C@H]4CCCC[C@H]43)nc(N)c2cc1OC (racemic) | SLC18A2 | transporter uptake, inhibitor | – | – | 0.146
